Test results taken from ChEMBL document CHEMBL1148412, “Discovery of a new class of anilinoquinazoline inhibitors with high affinity and specificity for the tyrosine kinase domain of c-Src” (J Med Chem, 2004).
Values after ≈ are worked out from the molar mass of the structure shown.

How the values were obtained:
[1] = molecular target: Vascular endothelial growth factor receptor 2 (Homo sapiens, UniProt P35968); experiment: In vitro inhibitory concentration against VEGF receptor 2.
In short: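 KDR kinase selectivity assay, using a previously reported method. IC50 is the mean of at least three independent dose-response curves.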

A549 = experiment: In vitro inhibitory concentration against proliferation of A459 cell line.; conditions: Homo sapiens
[2] = molecular target: Proto-oncogene tyrosine-protein kinase Src (Homo sapiens, UniProt P12931); experiment: In vitro inhibitory concentration against src-tyrosine kinase
Proto-oncogene tyrosine-protein kinase Src, sequence (P12931 2-536 limits assumed): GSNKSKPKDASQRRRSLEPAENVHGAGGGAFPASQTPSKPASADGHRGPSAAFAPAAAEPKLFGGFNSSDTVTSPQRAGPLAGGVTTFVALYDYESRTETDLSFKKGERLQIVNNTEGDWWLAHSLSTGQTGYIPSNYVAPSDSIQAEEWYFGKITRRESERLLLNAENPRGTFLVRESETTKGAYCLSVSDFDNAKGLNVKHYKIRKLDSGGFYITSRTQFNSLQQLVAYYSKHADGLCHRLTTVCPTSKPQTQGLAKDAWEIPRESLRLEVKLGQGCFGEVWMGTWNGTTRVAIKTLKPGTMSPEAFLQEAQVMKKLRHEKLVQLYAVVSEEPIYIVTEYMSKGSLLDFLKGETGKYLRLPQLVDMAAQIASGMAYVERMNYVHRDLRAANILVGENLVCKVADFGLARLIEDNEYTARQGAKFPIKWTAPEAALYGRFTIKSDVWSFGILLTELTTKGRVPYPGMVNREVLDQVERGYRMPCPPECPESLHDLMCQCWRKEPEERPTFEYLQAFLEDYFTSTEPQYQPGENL

Angiopoietin-1 receptor = Angiopoietin-1 receptor (Homo sapiens, UniProt Q02763); experiment: Inhibition of Tyrosine protein kinase receptor TIE-2
[3] = Cl in rat i.v. at 2 mg/kg concentration; assay type: ADME, organism-based; design: dose 2 mg/kg, route intravenous; conditions: in vivo, iv
In short: (§1)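 Single-dose rat pharmacokinetics: intravenous 2 mg/kg in 25% (w/v) hydroxypropyl-β-cyclodextrin/Sorenson's phosphate buffer (pH 5.5), or oral 20 mg/kg. Oral parameters are Cmax, AUC0-∞ and 24 h blood level. Intravenous parameters are clearance, terminal half-life and Vdss. Bioavailability (F) is derived from the oral and intravenous arms.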

[4] = molecular target: Vascular endothelial growth factor receptor 1 (Homo sapiens, UniProt P17948); experiment: Inhibition of Vascular endothelial growth factor receptor 1
Vascular endothelial growth factor receptor 1, sequence (P17948 whole entry): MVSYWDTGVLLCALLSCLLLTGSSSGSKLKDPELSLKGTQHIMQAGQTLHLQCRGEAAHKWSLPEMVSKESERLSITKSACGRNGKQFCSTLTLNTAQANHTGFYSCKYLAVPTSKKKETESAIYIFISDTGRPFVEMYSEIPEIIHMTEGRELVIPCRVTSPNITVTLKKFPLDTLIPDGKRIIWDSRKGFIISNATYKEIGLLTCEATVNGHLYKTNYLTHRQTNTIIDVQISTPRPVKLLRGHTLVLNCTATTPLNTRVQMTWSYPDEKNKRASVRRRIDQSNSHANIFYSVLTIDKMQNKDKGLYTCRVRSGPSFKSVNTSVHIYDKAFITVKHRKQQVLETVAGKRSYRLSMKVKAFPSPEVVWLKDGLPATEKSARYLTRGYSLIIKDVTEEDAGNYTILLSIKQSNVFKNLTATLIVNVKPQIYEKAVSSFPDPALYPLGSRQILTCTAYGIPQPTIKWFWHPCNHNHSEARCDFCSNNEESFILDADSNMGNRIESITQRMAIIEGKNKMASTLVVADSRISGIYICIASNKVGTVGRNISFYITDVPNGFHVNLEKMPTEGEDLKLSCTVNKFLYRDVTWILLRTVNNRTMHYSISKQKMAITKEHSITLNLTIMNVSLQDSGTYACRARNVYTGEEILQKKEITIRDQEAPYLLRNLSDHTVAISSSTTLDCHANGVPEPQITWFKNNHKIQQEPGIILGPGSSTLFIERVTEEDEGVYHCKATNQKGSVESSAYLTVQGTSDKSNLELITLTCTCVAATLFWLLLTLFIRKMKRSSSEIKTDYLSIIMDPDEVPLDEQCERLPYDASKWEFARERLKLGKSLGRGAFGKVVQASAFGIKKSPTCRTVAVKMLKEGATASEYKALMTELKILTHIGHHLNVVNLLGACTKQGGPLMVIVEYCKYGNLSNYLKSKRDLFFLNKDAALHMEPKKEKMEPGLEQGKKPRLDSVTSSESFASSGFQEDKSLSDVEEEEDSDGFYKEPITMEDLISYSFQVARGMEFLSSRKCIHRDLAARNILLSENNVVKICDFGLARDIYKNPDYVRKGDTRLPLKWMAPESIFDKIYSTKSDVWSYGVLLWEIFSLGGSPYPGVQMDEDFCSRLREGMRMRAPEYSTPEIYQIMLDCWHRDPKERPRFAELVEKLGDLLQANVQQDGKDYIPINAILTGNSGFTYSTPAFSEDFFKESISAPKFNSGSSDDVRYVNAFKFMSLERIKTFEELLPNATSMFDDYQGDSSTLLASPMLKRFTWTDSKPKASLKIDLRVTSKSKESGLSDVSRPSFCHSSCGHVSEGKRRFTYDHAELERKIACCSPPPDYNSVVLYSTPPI

[5] = molecular target: Fibroblast growth factor receptor 1 (Homo sapiens, UniProt P11362); experiment: In vitro inhibition of Fibroblast growth factor receptor (FTK)
Fibroblast growth factor receptor 1, sequence (P11362 whole entry): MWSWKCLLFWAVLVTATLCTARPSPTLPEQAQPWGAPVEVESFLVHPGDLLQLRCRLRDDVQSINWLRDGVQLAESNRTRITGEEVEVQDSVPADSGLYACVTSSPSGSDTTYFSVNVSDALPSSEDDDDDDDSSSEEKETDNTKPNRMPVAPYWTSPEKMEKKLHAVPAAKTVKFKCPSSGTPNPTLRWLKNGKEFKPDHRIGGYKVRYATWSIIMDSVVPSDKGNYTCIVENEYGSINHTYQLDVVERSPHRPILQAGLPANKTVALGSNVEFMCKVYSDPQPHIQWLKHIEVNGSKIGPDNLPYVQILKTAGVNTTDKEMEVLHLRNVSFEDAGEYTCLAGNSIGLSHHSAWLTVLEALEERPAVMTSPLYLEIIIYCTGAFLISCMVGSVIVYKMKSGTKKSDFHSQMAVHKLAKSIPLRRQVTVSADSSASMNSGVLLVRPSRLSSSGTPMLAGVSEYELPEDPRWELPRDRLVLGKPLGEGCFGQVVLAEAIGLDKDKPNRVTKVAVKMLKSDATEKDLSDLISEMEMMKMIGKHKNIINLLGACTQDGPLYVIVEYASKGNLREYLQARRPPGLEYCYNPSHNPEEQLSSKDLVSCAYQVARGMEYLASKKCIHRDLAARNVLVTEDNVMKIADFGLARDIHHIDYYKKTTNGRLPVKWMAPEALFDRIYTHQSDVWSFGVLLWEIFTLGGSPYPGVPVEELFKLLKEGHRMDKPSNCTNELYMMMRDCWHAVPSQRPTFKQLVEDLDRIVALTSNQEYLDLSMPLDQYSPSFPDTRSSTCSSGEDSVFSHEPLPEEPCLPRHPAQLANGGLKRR

[6] = AUC in rat p.o. at 20 mg/kg concentration; assay type: ADME, organism-based; design: dose 20 mg/kg, route oral; conditions: plasma, po; in short: as §1
[7] = Cmax in rat p.o. at 20 mg/kg concentration; assay type: ADME, organism-based; design: dose 20 mg/kg, route oral; conditions: in vivo, po; in short: as §1
Rattus norvegicus = organism: Rattus norvegicus; experiment: Percentage in free rat serum was determined; assay type: ADME, organism-based
[8] = Solubility was determined; assay type: physicochemical
[9] = Bioavailability in rat (dose 20 mg/kg p.o.); conditions: in vivo, po
[10] = Vdss in rat i.v. at 2 mg/kg concentration; assay type: ADME, organism-based; design: dose 2 mg/kg, route intravenous; conditions: in vivo, iv, read-out: Vdss; in short: as §1
[11] = Half life in rat i.v. at 2 mg/kg concentration; assay type: ADME, organism-based; design: dose 2 mg/kg, route intravenous; conditions: in vivo, iv; in short: as §1
[12] = pKa was determined; assay type: physicochemical
[13] = C24h in rat p.o. at 20 mg/kg concentration; assay type: ADME, organism-based; design: dose 20 mg/kg, route oral; conditions: in vivo, po, read-out: C24h; in short: as §1
[14] = Total body clearance in rat i.v. at 2 mg/kg concentration; assay type: ADME, organism-based; design: dose 2 mg/kg, route intravenous; conditions: in vivo, iv; in short: as §1

Vascular endothelial growth factor receptor 2, sequence (P35968 whole entry): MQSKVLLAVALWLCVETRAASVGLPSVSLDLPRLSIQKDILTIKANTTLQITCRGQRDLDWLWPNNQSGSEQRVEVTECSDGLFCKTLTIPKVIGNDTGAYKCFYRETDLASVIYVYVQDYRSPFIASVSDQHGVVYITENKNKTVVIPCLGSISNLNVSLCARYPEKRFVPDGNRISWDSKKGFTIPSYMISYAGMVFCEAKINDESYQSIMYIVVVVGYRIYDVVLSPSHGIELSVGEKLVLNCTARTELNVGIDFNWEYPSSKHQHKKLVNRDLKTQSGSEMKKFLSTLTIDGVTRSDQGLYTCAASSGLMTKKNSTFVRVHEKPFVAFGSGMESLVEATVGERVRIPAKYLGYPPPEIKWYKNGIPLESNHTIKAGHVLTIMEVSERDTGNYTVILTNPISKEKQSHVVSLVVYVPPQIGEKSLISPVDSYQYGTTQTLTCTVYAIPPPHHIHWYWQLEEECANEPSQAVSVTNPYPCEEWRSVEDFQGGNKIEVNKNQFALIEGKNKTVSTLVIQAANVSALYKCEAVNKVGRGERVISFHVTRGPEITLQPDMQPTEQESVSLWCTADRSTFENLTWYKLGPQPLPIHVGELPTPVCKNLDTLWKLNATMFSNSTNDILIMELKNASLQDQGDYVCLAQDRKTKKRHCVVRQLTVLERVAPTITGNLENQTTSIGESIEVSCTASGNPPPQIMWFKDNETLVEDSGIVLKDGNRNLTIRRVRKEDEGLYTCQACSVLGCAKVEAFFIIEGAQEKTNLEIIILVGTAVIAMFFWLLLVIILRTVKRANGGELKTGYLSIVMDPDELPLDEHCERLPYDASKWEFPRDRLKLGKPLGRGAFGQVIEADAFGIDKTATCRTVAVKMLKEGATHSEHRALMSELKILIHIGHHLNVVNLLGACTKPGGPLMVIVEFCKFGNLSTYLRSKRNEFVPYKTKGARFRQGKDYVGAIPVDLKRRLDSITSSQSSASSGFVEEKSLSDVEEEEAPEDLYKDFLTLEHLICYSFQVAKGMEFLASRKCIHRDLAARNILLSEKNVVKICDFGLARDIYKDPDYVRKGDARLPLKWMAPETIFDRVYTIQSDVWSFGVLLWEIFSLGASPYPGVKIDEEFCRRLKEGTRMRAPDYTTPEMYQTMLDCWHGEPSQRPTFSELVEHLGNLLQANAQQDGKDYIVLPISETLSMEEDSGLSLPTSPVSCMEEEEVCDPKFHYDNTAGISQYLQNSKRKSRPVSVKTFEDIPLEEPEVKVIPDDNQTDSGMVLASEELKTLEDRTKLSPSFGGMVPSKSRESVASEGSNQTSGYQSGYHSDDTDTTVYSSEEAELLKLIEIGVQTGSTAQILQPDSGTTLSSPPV

SMILES | IC50 [1] [nM] | IC50 (A549) [nM] | IC50 [2] [nM] | also measured
COc1cc2c(Nc3c(F)ccc4c3OCO4)ncnc2cc1OCCCN1CCOCC1 | 8160 | 450 | 28 | –
COc1cccc(Nc2ncnc3cc(OC)c(OC)cc23)c1 | – | – | 253 | –
COc1cccc(Nc2ncnc3cc(OCCCN4CCOCC4)c(OC)cc23)c1 | 1110 | 1050 | 37 | –
COc1cc2c(Nc3c(Cl)ccc4c3OCO4)ncnc2cc1OCC1CCN(C)CC1 | 15600 | 260 | – | IC50 [4]: > 100000 nM; IC50 [5]: > 100000 nM; AUC [6]: 2500 ng·h/mL; clearance [14]: 49 mL/min/kg; Cmax [7]: 910 nM; Activity (Rattus norvegicus): 9.8%; solubility ([8]; read-out: S): > 3300 µM; bioavailability [9]: 37%; Vd [10]: 17 L/kg; half-life [11]: 5.7 h; pKa [12]: 9.4; concentration at 24 h [13]: 60 nM
COc1cc2c(Nc3cccc4c3OCC4)ncnc2cc1OCCCN1CCOCC1 | – | – | 433 | –
COc1cc2c(Nc3cccc4ccoc34)ncnc2cc1OCCCN1CCOCC1 | 410 | – | 30 | –
COc1ccc(Cl)c(Nc2ncnc3cc(OCCCN4CCOCC4)c(OC)cc23)c1 | 1180 | 310 | 10 | –
COc1cc2c(Nc3cccc4c(Cl)coc34)ncnc2cc1OCCCN1CCOCC1 | 100 | – | < 4 | –
COc1cc2c(Nc3c(Br)ccc4c3OCO4)ncnc2cc1OCCCN1CCOCC1 | 42600 | 140 | < 4 | –
COc1ccc(Nc2ncnc3cc(OCCCN4CCOCC4)c(OC)cc23)cc1 | – | – | 477 | –
COc1cc2c(Nc3c(Cl)ccc4c3OCO4)ncnc2cc1OCc1ccnc(C#N)c1 | 77000 | 230 | 10 | Activity (Rattus norvegicus): 1.6%; solubility [8]: 10 µM (≈ 4.62 µg/mL); pKa [12]: 4.9
COc1cc2c(Nc3cccc4c3ccn4C)ncnc2cc1OCCCN1CCOCC1 | 420 | – | 40 | –
COc1cc2c(Nc3c(Cl)ccc4c3OCO4)ncnc2cc1OCCCN1CCOCC1 | 17000 | 180 | < 4 | IC50 (Angiopoietin-1 receptor): 17100 nM; IC50 [4]: > 100000 nM; IC50 [5]: > 100000 nM; Activity (Rattus norvegicus): 10.5%; solubility ([8]; read-out: S): 71 µM (≈ 33.6 µg/mL); pKa [12]: 7.2

Second part, led by results:

IC50 [1] [nM] | IC50 (A549) [nM] | IC50 [2] [nM] | SMILES | also measured
– | – | 270 | COc1cc2c(Nc3cccc4c3OC(F)(F)O4)ncnc2cc1OCCCN1CCOCC1 | –
2170 | 130 | < 4 | COc1cc2c(Nc3c(Cl)ccc4c3OCO4)ncnc2cc1OCCCN1CCCCC1 | IC50 (Angiopoietin-1 receptor): 11300 nM; clearance [3]: 36 mL/min/kg; IC50 [4]: > 100000 nM; IC50 [5]: > 100000 nM; AUC [6]: 7900 ng·h/mL; Cmax [7]: 2960 nM; Activity (Rattus norvegicus): 13.7%; solubility ([8]; read-out: S): > 2000 µM; bioavailability [9]: 86%; Vd [10]: 14.4 L/kg; half-life [11]: 5.8 h; pKa [12]: 9.7; concentration at 24 h [13]: 80 nM
– | – | 260 | COc1cc2c(Nc3cccc4cc[nH]c34)ncnc2cc1OCCCN1CCOCC1 | –
1380 | 260 | 10 | COc1cc2c(Nc3c(Cl)ccc4ccoc34)ncnc2cc1OCCCN1CCOCC1 | –
– | – | 760 | COc1cc2c(Nc3ccc4c(c3)OCO4)ncnc2cc1OCCCN1CCOCC1 | –
– | – | 177 | COc1cc2c(Nc3cccc4[nH]ccc34)ncnc2cc1OCCCN1CCOCC1 | –
4960 | 210 | 14 | COc1cc2c(Nc3cccc4c3OCO4)ncnc2cc1OCCCN1CCOCC1 | –
– | – | 560 | COc1ccccc1Nc1ncnc2cc(OCCCN3CCOCC3)c(OC)cc12 | –
– | – | 370 | COc1cc2c(Nc3cccc4c3OCCO4)ncnc2cc1OCCCN1CCOCC1 | –
250 | – | 16 | COc1cc2c(Nc3cccc4occc34)ncnc2cc1OCCCN1CCOCC1 | –
73800 | 1200 | 50 | COc1cc2ncnc(Nc3c(Cl)ccc4c3OCO4)c2cc1OCCCN1CCOCC1 | –
1230 | 230 | 10 | COc1cc2c(Nc3c(Cl)ccc4occc34)ncnc2cc1OCCCN1CCOCC1 | –
2320 | 980 | 20 | COc1cc2c(Nc3cccc4c(Cl)c[nH]c34)ncnc2cc1OCCCN1CCOCC1 | –
– | – | 963 | CCOc1ccc(Cl)c(Nc2ncnc3cc(OCCCN4CCOCC4)c(OC)cc23)c1 | –
91300 | 670 | 10 | Clc1ccc2c(c1Nc1ncnc3cc(OCCCN4CCOCC4)ccc13)OCO2 | –
